Results reported in ChEMBL document CHEMBL1275383, “Synthesis and antioxidant properties of pulvinic acids analogues” (Bioorg Med Chem, 2010).
Activity calls are given as the source filed them. No cut-off for these calls is given here.

Legend:
Type in all cases: functional
[1] = Antioxidant activity against ABTS radical assessed as Trolox equivalent
[2] = Antioxidant activity assessed as protection against Fenton oxidation-induced thymidine degradation in 11.4 mM phosphate buffer at 100 uM by competitive immuno-enzymatic assay
[3] = Antioxidant activity assessed as protection against 340 Gy gamma-radiation-induced thymidine degradation in 12.5 mM phosphate buffer at 50 uM by competitive immuno-enzymatic assay
Outline: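 Thymidine at 15 µM with compound at 50 µM, 12.5 mM phosphate buffer, given 340 Gy from a 137Cs source. Remaining intact thymidine measured by competitive immunoassay with anti-thymidine monoclonal antibody; duplicate, averaged.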

[4] = Antioxidant activity assessed as protection against UV/H2O2-induced thymidine degradation in 12.5 mM phosphate buffer at 100 uM by competitive immuno-enzymatic assay
Outline: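 Thymidine at 70 µM with compound at 100 µM and H2O2 at 5 mM in 12.5 mM phosphate buffer, irradiated at 254 nm, 1.75 J cm-2. Intact thymidine quantified by competitive anti-thymidine monoclonal antibody immunoassay; duplicate, averaged.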

[5] = system: Radical scavenging activity; experiment: Antioxidant activity assessed as DPPH free radical scavenging activity by measuring [DPPH]/antioxidant EC50 ratio measured every 5 mins for 1 hr
Outline: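 DPPH (200 µM ethanol stock, 100 µM final) mixed 1:1 with compound in ethanol, 10 concentrations (0–1 10^-3 M), duplicate. Read at 515 nm every 5 min for 1 h; % remaining DPPH at steady state plotted against antioxidant/DPPH molar ratio to give EC50. Reported as antiradical power; no value if steady state not reached within 1 h.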

[6] = Antioxidant activity assessed as beta-carotene bleaching activity at 24 uM after 4 hrs by spectrophotometry relative to control
Outline: (§1)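 Emulsion of β-carotene, linoleic acid and Tween 40 in oxygen-saturated water added to compound in ethanol (24 or 116 µM). Incubated at 50 °C, absorbance at 470 nm read at zero and followed over 4 h. % protection = [1 − (A0 − At)/(Ac0 − Act)] × 100 versus no-compound control; triplicate, averaged.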

[7] = Antioxidant activity assessed as beta-carotene bleaching activity at 116 uM after 4 hrs by spectrophotometry relative to contro; outline: as §1

Structure (SMILES)	Activity [1] [mM]	Activity [2] [%]	Activity [3] [%]	Activity [4] [%]	Ratio [5]	Activity [6]	Activity [7]
COC(=O)/C=C1\OC(=O)C(c2ccc([N+](=O)[O-])cc2)=C1O	18.7	40.7	58.5	31.5	–	–	–
COC(=O)/C=C1\OC(=O)C(c2ccc(O)cc2)=C1O	0.48	82.7	57.2	32.6	2.85	–	–
COC(=O)/C(=C1/OC(=O)C(c2ccc(OC)cc2)=C1O)c1ccccc1	1.67	58	46.4	42.9	3.2	–	–
COC(=O)/C(=C1/OC(=O)C(c2ccc(OC)cc2)=C1O)c1ccsc1	2.69	45.2	76	34.8	2.97	–	–
COC(=O)[C@H](O)[C@H]1OC(=O)C(c2ccc(Br)cc2)=C1O	4.91	37.6	60.2	37.3	2.81	–	–
O=C1O[C@H]([C@@H](O)CO)C(O)=C1O	0.64	–	–	–	4.56	inactive	inactive
COC(=O)[C@H](O)[C@H]1OC(=O)C(c2ccc(C)cc2)=C1O	1.54	7	42.7	43.8	3.27	–	–
COC(=O)/C=C1\OC(=O)C(c2ccc(Br)cc2)=C1O	17.7	27.1	51.7	41.2	1.17	–	–
COC(=O)[C@H](O)[C@H]1OC(=O)C(c2ccc(F)cc2)=C1O	2.94	55.2	39	55.3	4.2	–	–
COC(=O)/C=C1\OC(=O)C(c2cccs2)=C1O	–	0	51.4	23.6	–	–	–
COC(=O)[C@H](O)[C@H]1OC(=O)C(C(C)=O)=C1O	82.7	0	5.6	7.4	–	–	–
COC(=O)/C=C1\OC(=O)C(c2ccc(C)cc2)=C1O	6.51	14.1	30	52.7	2.56	–	–
COC(=O)[C@H](O)[C@H]1OC(=O)C(c2ccc(O)cc2)=C1O	0.6	93.4	63.7	29.4	3	–	–
COC(=O)[C@H](O)[C@H]1OC(=O)C(c2ccc(OCc3ccccc3)cc2)=C1O	2.16	21.1	37.4	51	3.12	–	–
COC(=O)[C@H](O)[C@H]1OC(=O)C(c2ccc(OC)cc2)=C1O	1.55	25.8	87.4	24.9	3.44	–	–
COC(=O)[C@H](O)[C@H]1OC(=O)C(c2ccc([N+](=O)[O-])cc2)=C1O	24.6	70.7	60.9	33.4	–	–	–

Structure (SMILES)	Activity [1] [mM]	Activity [2] [%]	Activity [3] [%]	Activity [4] [%]	Ratio [5]	Activity [6]	Activity [7]
COC(=O)/C(=C1/OC(=O)C(c2ccc(OC)cc2)=C1O)c1ccccc1C(F)(F)F	12.1	14.8	17.6	46.1	–	–	Active
COC(=O)/C(=C1/OC(=O)C(c2ccc(OC)cc2)=C1O)c1cccc(O)c1	1.56	91.6	34.2	50	3.68	–	–
COC(=O)[C@H](O)[C@H]1OC(=O)C(C(=O)OCc2ccccc2)=C1O	43.3	2.6	47.9	16.8	–	–	–
COC(=O)/C(=C1/OC(=O)C(c2ccc(OC)cc2)=C1O)c1ccco1	1.16	0	62	28.7	3.42	–	–
COC(=O)/C(=C1/OC(=O)C(c2ccc(OC)cc2)=C1O)c1ccc(Cl)cc1	3.97	41.7	22.6	45	3.37	–	–
O=C(O)c1cc(O)c(O)c(O)c1	1.36	–	–	–	11.7	–	–
COC(=O)/C(=C1/OC(=O)C(c2ccc(OC)cc2)=C1O)c1cccc(C(F)(F)F)c1	2.75	33.9	46.3	35.8	4.08	–	–
COC(=O)[C@H](O)[C@H]1OC(=O)C(c2ccccc2)=C1O	1.94	31	62	33.2	3.57	–	> 44%
COC(=O)[C@H](O)[C@H]1OC(=O)C(c2cccs2)=C1O	–	0	40.3	16.1	2.25	–	–
COC(=O)/C(=C1/OC(=O)C(c2ccc(OC)cc2)=C1O)c1ccc(C(C)=O)cc1	6.18	41.1	34.3	41.1	3.27	Active	Active
Cc1c(C)c2c(c(C)c1O)CCC(C)(C(=O)O)O2 (stereo not given)	–	11.7	5.2	4.4	–	–	–
COC(=O)/C=C1\OC(=O)C(c2ccc(OC)cc2)=C1O	1.31	32	73.8	30.7	3.6	–	> 44%
COC(=O)/C=C1\OC(=O)C(c2ccc(F)cc2)=C1O	–	28.3	52.9	69.3	1.97	–	–
COC(=O)/C=C1\OC(=O)C(c2ccccc2)=C1O	46.2	45.8	69.4	37.7	3.22	–	–
COC(=O)/C(=C1/OC(=O)C(c2ccc(OC)cc2)=C1O)c1ccoc1	1.06	13.8	77	36	3.35	–	–
COC(=O)/C=C1\OC(=O)C(C(=O)OCc2ccccc2)=C1O	18.5	0.3	23.1	13.9	0.93	–	–
